Bioassay records from PubChem BioAssay.
Compounds with a hit are over-represented: about 1.4% of the library has one in this group of screens.
hK5 inh = human KLK5 protease inhibitors, primary screen, biochemical, 1536-well; Kallikrein-5 (Homo sapiens), Q9Y337; recombinant hK5, fluorogenic AMC substrate cleavage; inhibition, % at 5 µM; hit rate 0.59% among 210,000; AID 873, 2007;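 active = inhibition of 40% or more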;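 note: 0% = enzyme controls without compound and 100% = no-enzyme blanks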
FXIa inh 1536 = human FXIa protease inhibitors, primary screen, biochemical, 1536-well; purified FXIa, Boc-Glu-Ala-Arg-AMC fluorogenic substrate; Coagulation factor XI (Homo sapiens), P03951; inhibition, % at 5 µM; hit rate 0.14% among 220,000;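 active = inhibition of at least 40%; inactive = inhibition below 40%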;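 note: fluorescence of freed AMC excited at 355 nm; 0% = enzyme without compound and 100% = no enzyme blank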
Target sequence (P03951 19-387 limits assumed): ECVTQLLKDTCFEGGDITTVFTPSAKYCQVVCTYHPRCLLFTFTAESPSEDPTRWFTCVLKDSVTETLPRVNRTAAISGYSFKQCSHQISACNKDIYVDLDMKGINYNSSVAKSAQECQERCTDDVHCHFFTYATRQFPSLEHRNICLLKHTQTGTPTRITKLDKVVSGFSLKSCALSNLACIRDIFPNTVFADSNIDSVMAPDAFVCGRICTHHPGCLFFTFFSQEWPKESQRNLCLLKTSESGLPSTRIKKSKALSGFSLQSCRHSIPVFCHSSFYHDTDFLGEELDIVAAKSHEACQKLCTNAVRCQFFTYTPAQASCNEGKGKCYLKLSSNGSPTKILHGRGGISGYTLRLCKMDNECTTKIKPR
Target sequence (P03951 388-625 limits assumed): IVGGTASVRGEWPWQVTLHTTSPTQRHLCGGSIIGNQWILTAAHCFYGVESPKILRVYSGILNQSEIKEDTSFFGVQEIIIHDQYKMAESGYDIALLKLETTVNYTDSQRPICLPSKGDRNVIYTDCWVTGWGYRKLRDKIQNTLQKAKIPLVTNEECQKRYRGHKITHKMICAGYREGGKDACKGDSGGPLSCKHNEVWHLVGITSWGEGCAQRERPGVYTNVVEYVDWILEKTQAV
CTSL1 counter = Fasciola hepatica cathepsin L1 inhibitors, primary screen, counter-screen for PFM18AAP inhibitor project, biochemical, QFRET, fluorogenic peptide substrate | recombinant F. hepatica cathepsin L1, Z-Leu-Arg-MCA fluorescence | inhibition, % at 5.96 µM | hit rate 0.49% among 300,000;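 active = inhibition above the mean of all tested compounds plus 3 SD, set per screening campaign, cut at about 17% in these data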;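 note: 0% = plate median of test compound wells and 100% = 1 µM Z-Phe-Ala-diazomethylketone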
Rce1 inh = yeast Rce1p protease inhibitors, primary screen, biochemical, fluorescence, cell-free homogeneous; CAAX prenyl protease 2 (Saccharomyces cerevisiae (strain ATCC 204508 / S288c)), Q03530; yeast membranes, quenched prenylated peptide cleavage fluorescence; calls only; hit rate 0.27% among 290,000; AID 2563, 2010;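 active = fall in fluorescence gain of 50% or more versus controls, with final raw signal at or below 3038400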;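 note: plate controls were neutral control wells for no effect and wells lacking membranes for full effect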
thrombin 1536 = human alpha-thrombin inhibitors, primary screen, counter-screen for coagulation protease inhibitor project, biochemical, 1536-well, fluorogenic AMC substrate; inhibition, % at 5 µM; Prothrombin (Homo sapiens), P00734; hit rate 0.26% among 220,000; AID 1046, 2008; Boc-VPR-AMC fluorogenic substrate cleavage;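 active = inhibition at or above 40%; inactive = inhibition below 40%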;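 note: 0% = enzyme with no compound and 100% = wells without enzyme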
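System: Human alpha-thrombin protein | Medium: pH 7.5 Tris (50 mM) with NaCl 150 mM, Tween 20 0.05% | Times: Enzyme reaction carried out at room temperature | Detection: AMC fluorescence, 355/460 nm | Evaluation: Percent inhibition scaled between no-compound controls and no-enzyme blanks | Benchmarks: Enzyme without compound as high, wells lacking enzyme as low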
FXIIa inh = human FXIIa protease inhibitors, primary screen, biochemical, 1536-well; Coagulation factor XII (Homo sapiens), P00748; purified FXIIa, Boc-QGR-AMC fluorogenic substrate, 2 h; inhibition, % at 5 µM; hit rate 0.3% among 220,000; AID 800, 2007; in the data active = inhibition above about 40%;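 note: 0% = enzyme with no compound and 100% = blank without enzyme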
The depositor's hits bear a star.

Screening Cc1coc2c1C(=O)C(=O)c1c-2ccc2c(C)cccc12 returned hK5 inh 3.6, FXIa inh 1536 2.5, CTSL1 counter 94.2*, Rce1 inh inactive, thrombin 1536 3.0 and FXIIa inh 9.4.
`COCC(=O)n1nc(-c2ccccc2)nc1NCc1ccccc1` gave hK5 inh 4.0, FXIa inh 1536 2.4, thrombin 1536 90.5* and FXIIa inh 5.0.
`CSc1nc2ccccc2n1CC(=O)Nc1ccccc1` gave hK5 inh 19.5, FXIa inh 1536 10.9, CTSL1 counter -2.5, Rce1 inh inactive, thrombin 1536 9.6 and FXIIa inh 26.1.
Screening CCOc1ccc(S(=O)(=O)NC2CC2)cc1 returned CTSL1 counter -3.4 and Rce1 inh inactive.
COc1ccc(CN(C)C(=S)Nc2ccc(Cl)cc2)cc1 was read as hK5 inh 30.0, FXIa inh 1536 27.2, CTSL1 counter -3.3, Rce1 inh inactive, thrombin 1536 -0.6 and FXIIa inh 42.4*.
`C/C(=N\Nc1ccc(C(F)(F)F)cc1[N+](=O)[O-])C1CC1` gave hK5 inh -10.6, FXIa inh 1536 6.7, CTSL1 counter 2.4, Rce1 inh inactive, thrombin 1536 -1.1 and FXIIa inh 8.9.
COc1ccc(CN2[C@@H](CC(C)=O)c3cc(C(F)(F)F)ccc3S2(=O)=O)cc1 was read as CTSL1 counter 16.9* and Rce1 inh inactive.
COc1ccccc1C(=O)Nc1ccc(S(=O)(=O)NC2=NCCCCC2)cc1 was read as hK5 inh 51.8*, FXIa inh 1536 26.0, CTSL1 counter 6.9, Rce1 inh inactive, thrombin 1536 12.9 and FXIIa inh 24.6.
For COc1ccc(C2/C=C\CN(C(=O)c3ccc(C)cc3)[C@H](Cc3ccccc3)C(=O)N2Cc2ccc(F)cc2)cc1 (stereo partly specified) the results were hK5 inh 0.6, FXIa inh 1536 1.1, CTSL1 counter -2.0, Rce1 inh active, thrombin 1536 -3.8 and FXIIa inh 4.6.
For O=C1C2C3C=CC(CC3)C2C(=O)N1c1ccccc1[N+](=O)[O-] (stereo unspecified) the results were hK5 inh -5.2, FXIa inh 1536 -2.2, CTSL1 counter 18.7*, Rce1 inh inactive, thrombin 1536 -9.7 and FXIIa inh 4.4.
C#CC(=O)N(c1ccc(OC)cc1OC)C(C(=O)NC1CCCC1)c1cccs1 (stereo unspecified) was read as hK5 inh -1.1, FXIa inh 1536 -7.1, CTSL1 counter 29.5*, thrombin 1536 -7.8 and FXIIa inh 2.4.
Cc1c(C)c2ccc(OC(C)C(=O)NCCCN3CCOCC3)c(C)c2oc1=O (stereo unspecified) was read as CTSL1 counter 1.6 and Rce1 inh active.
Screening CCOC(=O)c1c(C2COc3ccccc3O2)csc1NC(=O)c1ccccc1 (stereo unspecified) returned hK5 inh -22.3, FXIa inh 1536 -4.4, CTSL1 counter -0.2, Rce1 inh active, thrombin 1536 -12.4 and FXIIa inh 1.6.
C=C(C)C1(O)OC(=O)C=C1OC (stereo unspecified) was read as hK5 inh 4.0, FXIa inh 1536 4.1, CTSL1 counter -1.4, Rce1 inh active, thrombin 1536 -0.4 and FXIIa inh 11.0.
`Cc1ccc(C(=O)NCC(=O)OCC(=O)c2ccc(Br)s2)cc1` gave CTSL1 counter -20.5 and Rce1 inh inactive.
Screening CC1=CC(=O)C=C(C)C1=NOS(=O)(=O)c1ccccc1 returned hK5 inh -11.9, FXIa inh 1536 4.1, Rce1 inh inactive, thrombin 1536 1.8 and FXIIa inh 10.5.
Cc1noc(C)c1CSc1nc2ccccc2c(=O)n1-c1ccccc1 was read as hK5 inh -4.5, FXIa inh 1536 4.5, CTSL1 counter 3.3, Rce1 inh inactive, thrombin 1536 2.8 and FXIIa inh 18.5.
O=C(O)C1(c2ccccc2)CCN(S(=O)(=O)c2ccc(Cl)cc2)CC1 was read as CTSL1 counter 2.0 and Rce1 inh inactive.
CCn1c(-c2cccs2)nc2ccccc21 was read as hK5 inh -7.8, FXIa inh 1536 5.7, CTSL1 counter 0.8, Rce1 inh active, thrombin 1536 1.5 and FXIIa inh 10.5.
`Cc1cc(C)nc(Nc2ccccc2Br)n1` gave hK5 inh 58.9*, FXIa inh 1536 19.9, CTSL1 counter -0.6, Rce1 inh inactive, thrombin 1536 44.6* and FXIIa inh 20.0.
For CC(C)CCNS(=O)(=O)c1ccc(-c2ccc(S(=O)(=O)NCCC(C)C)cc2)cc1 the results were hK5 inh -35.3, FXIa inh 1536 4.6, CTSL1 counter -0.8, Rce1 inh inactive, thrombin 1536 -11.6 and FXIIa inh 4.6.
Screening O=C(Nc1ccccn1)c1ccc([N+](=O)[O-])o1 returned hK5 inh -4.2, FXIa inh 1536 6.6, CTSL1 counter -0.4, Rce1 inh inactive, thrombin 1536 1.4 and FXIIa inh 12.0.
For Cc1ccc(/C=C(\NC(=O)c2ccccc2)C(=O)OCc2ccccc2)cc1 the results were hK5 inh -22.9, FXIa inh 1536 6.5, CTSL1 counter 21.6*, Rce1 inh inactive, thrombin 1536 -1.5 and FXIIa inh 14.9.
`CCOc1cc(N2CCOCC2)c(OCC)cc1NC(=O)COC(=O)c1ccccc1C` gave hK5 inh -14.6, FXIa inh 1536 22.5, CTSL1 counter -8.2, Rce1 inh inactive, thrombin 1536 2.3 and FXIIa inh 28.0.
`Cc1[nH]c(=O)c(C#N)c(C)c1CCC(=O)NCc1ccc(Cl)cc1` gave CTSL1 counter -3.6 and Rce1 inh inactive.
`CC1CCCCC1NS(=O)(=O)c1ccc(S(=O)(=O)NCc2ccncc2)cc1` (stereo unspecified) gave hK5 inh 8.9, FXIa inh 1536 8.1, CTSL1 counter 1.9, Rce1 inh inactive, thrombin 1536 3.6 and FXIIa inh 14.7.
N=c1oc2cc(O)ccc2cc1C(=O)Nc1ccccn1 was read as hK5 inh -17.2, FXIa inh 1536 -26.0, CTSL1 counter -6.4, thrombin 1536 -46.2 and FXIIa inh -25.5.
CCOCCn1c(CN2CCOCC2)nc2c1c(=O)[nH]c(=O)n2C was read as hK5 inh 40.6*, FXIa inh 1536 -6.7, CTSL1 counter 0.4, Rce1 inh inactive, thrombin 1536 -5.5 and FXIIa inh 1.9.
`CCCSc1nc2c(c(=O)n(C)c(=O)n2C)n1C` gave hK5 inh -2.5, FXIa inh 1536 -0.5, CTSL1 counter -1.1, Rce1 inh inactive, thrombin 1536 -1.8 and FXIIa inh -1.3.
`Cc1noc(C)c1CSc1nc2ccccc2c(=O)n1-c1ccc(F)cc1F` gave hK5 inh -3.3, FXIa inh 1536 26.5, CTSL1 counter 1.7, Rce1 inh inactive, thrombin 1536 0.4 and FXIIa inh 42.9*.
Screening CCc1cc(=O)oc2c3c(cc(OCC(=O)NCCCC(=O)O)c12)OC(C)(C)CC3 returned CTSL1 counter 4.1 and Rce1 inh active.
Screening S=c1sc2ccccc2n1CCc1ccncc1 returned CTSL1 counter 0.7 and Rce1 inh inactive.
